The values that follow come from publication PMC4979993 (Nature structural & molecular biology, 2011).

Data set [1] deals with Aβ1–40. Briefly: cTCCD single-molecule analysis of Aβ1–40 aggregation. Type of data set: biochemical. Put shortly:
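Equimolar HiLyteFluor488- and HiLyteFluor647-labeled Aβ1–40 (2 μM) in SSPE pH 7.4, 37 °C, 200 rpm agitation; with or without clusterin at 1:1 molar. Sampled every 2–3 h and diluted to picomolar for two-colour confocal coincidence detection (1 ms bins, stage scanned 200 µm s⁻¹). Coincident bursts were scored as oligomers. Apparent size came from their brightness relative to non-coincident monomer bursts; n=3.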

The target in another data set is Aβ1–40 fibrils (Homo sapiens, UniProt P05067). Kind of data set: cTCCD analysis of disaggregation of Aβ1–40 fibrils. Type of data set: biochemical. The settings on record: for ΔG° (dimer) / ΔG° (larger oligomer): from steady state apparent size distributions. Put shortly:
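Fibrils grown statically from 8 μM labeled Aβ1–40, 72 h, 37 °C. Pelleted at ~10,000×g for 30 min, washed twice in SSPE pH 7.4, then resuspended. Where used, AlexaFluor647-labeled human serum clusterin was incubated with fibrils 12–16 h at 21 °C and unbound removed by centrifugation (100–200 nM bound). Released species tracked by cTCCD to plateau (~50 h). Rates fitted with monomolecular dissociation functions.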

The test system of data set [2] is Aβ1–40. Kind of data set: TIRFM imaging of species in Aβ1–40 aggregation. Type of data set: biochemical. Put shortly:
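Dual-label HiLyteFluor488/HiLyteFluor647 Aβ1–40 (monomer stocks in pH 12 NaOH, ice-sonicated 30 min) diluted into SSPE pH 7.4. Incubated 24 h at 37 °C with 200 rpm agitation. Human serum-derived clusterin was added at 4 h where used. Species on surface imaged by two-colour TIRFM (488 and 633 nm excitation, split-EMCCD, 7.9 frames s⁻¹). Sizes compared by two-sample, two-tailed, independent t-test.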

The next data set concerns Aβ1–40 oligomers. Kind of data set: Formation and persistence of clusterin:Aβ complexes. Type of data set: binding. Put shortly: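 HiLyteFluor488 or HiLyteFluor647-labeled Aβ1–40, from NaOH-solubilised monomer in SSPE pH 7.4, is aggregated at 37 °C, 200 rpm, with AlexaFluor647-labeled human serum clusterin at 1:1 molar ratio, or released from pre-formed clusterin-bound fibrils. Complexes are diluted to […] at 21 °C and sampled over time by two-colour coincidence detection (cTCCD). Persistence is compared by two-tailed t-tests.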

For data set [3], the system named is Aβ1–40 fibril formation. The settings on record: cited from earlier work.
Data set [4] concerns Aβ1–40 fibril formation. Briefly: Bulk aggregation / fibril formation of Aβ1–40. Type of data set: biochemical. Conditions: HiLyteFluor488 or HiLyteFluor647 label, control experiments.
A further data set relates to amyloid fibrils. Conditions: previous bulk measurements; cited from earlier work.
The conditions of data set [5]: cited from earlier work.
Setting [6] is: with clusterin, disaggregation, n=8.
Where [7] appears, read: Disaggregation, without clusterin, n=3, s.d.
[8] abbreviates: Disaggregation, without clusterin, n=12, s.d.
Setting [9] is: without clusterin, disaggregation, n=12.

Where “and” joins values, the source holds several entries; their conditions need not be identical. Equal entries are not always repeated. Entries after “also recorded” stand apart in the source; their conditions may differ.

Consider “clusterin: extracellular chaperone protein, extracted from human serum”, for which the “effect on distribution of the sizes of Aβ1–40 oligomers” value in the data set with Aβ1–40 [1] (in presence of clusterin) is given as “not substantially altered”. The “ΔG° (dimer)” value in the data set with Aβ1–40 fibrils (Disaggregation, with clusterin, n=4, s.d.) was −25.8 ± 2.6 kJ mol^−1 and −25.8 ± 2.6 (4) kJ mol^−1. The “ΔG° (larger oligomer)” value in the data set with Aβ1–40 fibrils (Disaggregation, with clusterin, n=12, s.d.) is −43.9 ± 1.0 kJ mol^−1 and −43.9 ± 1.0 (12) kJ mol^−1. The “effect on rate and extent of fibril disaggregation” value with Aβ1–40 fibrils (clusterin bound to Aβ fibrils) was “decrease both the rate and the extent of fibril disaggregation”. The “Rate of clusterin release” value in the data set with Aβ1–40 fibrils (with clusterin, disaggregation of fibrils, n=3, s.e.m.) is reported as “(9.8 ± 0.9)×10^−7 (3) s^−1”. Also, in the data set with Aβ1–40 fibrils (with clusterin, disaggregation, n=3), the “Final soluble clusterin concentration” value was 90 ± 14 (3) nM. In addition, in the data set with Aβ1–40 fibrils (setting [6]), the “Final concentration of all species” value is 120 ± 20 (8) nM and the “Final concentration of oligomeric species” value is 0.42 ± 0.1 (8) nM. Besides, the “effect on monomer concentration” value with Aβ1–40 fibrils (with vs without clusterin, plateau region, n=8, P-value 0.0003, t-test) is on record as “decreased monomer concentration”. Besides, the “effect on oligomer concentration / total oligomer population” value in the data set with Aβ1–40 fibrils (with vs without clusterin, plateau region, n=8, P-value 0.002, t-test) was “increased oligomer concentration; also recorded: increase in the total oligomer population”. For the same substance, in the data set on Aβ1–40 [2] (2 μM Aβ1–40, 24 h aggregation, 2 µM clusterin added at 4 h, P-value 0.01), the “reduction in average size of species present” value is recorded as “approximately 50%”. Also, the “binding to soluble oligomers” value in the data set with Aβ1–40 oligomers (all oligomers found during aggregation and disaggregation) was “all of which interact with clusterin to form long-lived, stable complexes; also recorded: binds to all members of the ensemble of soluble oligomers”. Besides, the “persistence of clusterin:Aβ complexes” value in the data set with Aβ1–40 oligomers (formed at 100 nM, after dilution at picomolar concentrations) is “over 200 h”. Moreover, in the data set with Aβ1–40 fibril formation [3], the “effect on fibril formation, bulk measurements” value is reported as “strongly inhibits fibril formation”.
amyloid-β1–40 [Aβ1–40]: the “oligomers as share of total number of molecules” value with Aβ1–40 [1] (30 nM Aβ1–40, 37 °C) is recorded as “approximately 1%”. Further, in the data set on Aβ1–40 [1] (30 nM Aβ1–40, SSPE pH 7.4, 37 °C, agitation), the “concentration of oligomers formed” value turned out to be 300 pM. The “distribution of apparent oligomer sizes” value in the data set on Aβ1–40 [1] (600 nM – 2 µM and 30 nM, aggregation and disaggregation) was “decreased exponentially with increasing apparent size; also recorded: effectively the same as that formed at a concentration of 30 nM; also recorded: approximately exponential decrease with apparent size”. In the data set with Aβ1–40 [1] (2 μM Aβ1–40, 37 °C), the “oligomers as share of total molecules at peak” value is on record as “approximately 1%”. Besides, the “decrease in monomer concentration during growth phase of fibril formation” value with Aβ1–40 [1] (2 μM Aβ1–40, 37 °C, agitation) stood at 75%. Also, the “peak concentration of stable oligomeric species” value in the data set on Aβ1–40 [1] (2 μM Aβ1–40, SSPE pH 7.4, 37 °C, agitation) was ~ 20 nM. The “ΔG° (dimer)” value in the data set on Aβ1–40 [1] (Aggregation, without clusterin, from steady state apparent size distributions, n=4, s.d.) is on record as −23.0 ± 2.9 (4) kJ mol^−1. Further, the “range of oligomer sizes formed” value with Aβ1–40 [1] (cTCCD, apparent size) is “dimers to 50mers”. For the same substance, the “stability of the majority of soluble oligomeric species” value in the data set with Aβ1–40 [1] (~25–50 pM, 21 °C) is listed as “over three”. Besides, in the data set with Aβ1–40 fibrils (setting [7]), the “ΔG° (dimer)” value is on record as −18.2 ± 0.5 (3) kJ mol^−1, the “ΔH° (dimer)” value is −43.8 ± 24.5 (3) kJ mol^−1 and the “ΔS° dimer” value is on record as −80.8 ± 83.5 (3) kJ mol^−1. For the same substance, in the data set with Aβ1–40 fibrils (setting [8]), the “ΔG° (larger oligomer)” value is −38.9 ± 2.7 (12) kJ mol^−1, the “ΔH° (larger oligomer)” value is listed as −29.1 ± 0.3 (12) kJ mol^−1 and the “ΔS° larger than dimer” value is given as 28.3 ± 1.1 (12) kJ mol^−1. Further, in the data set with Aβ1–40 fibrils (setting [9]), the “Final concentration of all species” value is listed as 270 ± 20 (12) nM and the “Final concentration of oligomeric species” value was 0.16 ± 0.06 (12) nM. Besides, the “average size of species present” value in the data set with Aβ1–40 [2] (2 μM Aβ1–40 without clusterin, 24 h aggregation, s.e.m.) worked out at 1400 ± 200 nm. Also, the “effect of fluorophores on bulk aggregation behavior” value in the data set on Aβ1–40 fibril formation [4] is recorded as “neither fluorophore had any appreciable effect on the bulk aggregation behavior”. The “free energy of the formation of amyloid fibrils” value with amyloid fibrils is “–36 kJ mol^−1”. In data set [5], the “Aβ1–40 clearance time in vivo” value was ~ 14 h and the “Aβ1–40 production time in vivo” value is listed as ~ 15 h.
